Experimental data published in ChEMBL document CHEMBL1255303, “In vitro and in vivo antifungal activities of T-2307, a novel arylamidine” (2008).
≈ marks a conversion by molar mass, not a printed value. Calls of active or inactive are those of the source. No cut-off for these calls is given here.

Experiments:
Saccharomyces cerevisiae = assay: Antifungal activity against Saccharomyces cerevisiae ATCC 24657 after 48 hrs by broth microdilution method; assay type: functional; settings: ATCC 24657, 48 h
Outline: (§1)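 CLSI M27-A2 (yeasts) / M38-A (moulds) broth microdilution in RPMI 1640 buffered to pH 7.0 with 0.165 M MOPS. Malassezia furfur got the same medium supplemented with glucose, bile salts, glycerol, glycerol monostearate and Tween 20. Final inoculum 0.65 × 10^3–2.5 × 10^3 CFU/ml for yeasts and 0.87 × 10^4–3.8 × 10^4 CFU/ml for filamentous fungi. Incubation at 35°C except M. racemosus and F. solani, which were held at 30°C.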

Candida albicans [1] = assay: Antifungal activity against Candida albicans ATCC 64124 after 47 hrs by broth microdilution method; assay type: functional; settings: ATCC 64124, 47 h
Outline: (§2)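 Fluconazole-resistant or susceptible-dose-dependent ATCC C. albicans strains were tested by CLSI M27-A2 broth microdilution in RPMI 1640–0.165 M MOPS, pH 7.0, with a final inoculum of 1.1–1.5 × 10^3 CFU/ml at 35°C for about 47 h. MIC was the lowest concentration with a prominent (~50%) turbidity decrease relative to growth control; amphotericin B was read at complete inhibition.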

Candida albicans [2] = assay: Antifungal activity against Candida albicans TIMM 1623 after 48 hrs by broth microdilution method; assay type: functional; settings: TIMM 1623, 48 h; outline: as §1
Fusarium solani = assay: Antifungal activity against Fusarium solani IFO 31093 after 48 hrs by broth microdilution method; assay type: functional; settings: IFO 31093, 48 h; outline: as §1
Candida albicans [3] = assay: Antifungal activity against Candida albicans ATCC 64550 after 47 hrs by broth microdilution method; assay type: functional; settings: ATCC 64550, 47 h
Outline: (§3)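 Fluconazole-resistant or susceptible-dose-dependent C. albicans ATCC strains were tested by broth microdilution in RPMI 1640-MOPS. Inoculum was 1.1 × 10^3–1.5 × 10^3 CFU/ml, with incubation at 35°C for about 47 h. Yeast MIC was read as about 50% turbidity decrease relative to growth control, except amphotericin B, read at complete inhibition.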

[4] = system: Meyerozyma guilliermondii; assay: Antifungal activity against Candida guilliermondii clinical isolates after 48 hrs by broth microdilution method; assay type: functional
Outline: (§4)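 Clinical isolates from Japanese hospitals or culture collections were tested by broth microdilution in RPMI 1640-MOPS. Inoculum was 0.57 × 10^3–2.5 × 10^3 CFU/ml for yeasts and 0.4 × 10^4–3.3 × 10^4 CFU/ml for filamentous fungi. Incubation was at 35°C for about 48 h, or 72 h where footnoted. Results were summarised as MIC range, MIC50 and MIC90.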

Candida albicans [5] = assay: Antifungal activity against Candida albicans TIMM 1623 infected ICR mouse assessed as delay in mortality of mouse at 0.1 mg/kg after 6 days; assay type: functional, organism-based; parameters: dose 0.1 mg/kg
Outline: (§5)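 Male ICR mice, 4 weeks old and SPF, were made neutropenic with intraperitoneal cyclophosphamide. The schedule was 200 mg/kg on day −3 (day −4 for Cryptococcus) plus 100 mg/kg on day +1. Infection was by tail-vein injection of 0.2 ml suspension: C. albicans 3.0 × 10^4, C. neoformans 9.1 × 10^4, A. fumigatus conidia 8.4 × 10^4 CFU/mouse. Drugs were given subcutaneously once daily for 7 days from 2 h post-infection; controls received saline. Groups had 8–10 mice.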

Aspergillus niger = assay: Antifungal activity against Aspergillus niger NBRC 33023 after 48 hrs by broth microdilution method; assay type: functional; settings: NBRC 33023, 48 h; outline: as §1
Candida albicans [6] = assay: Antifungal activity against Candida albicans ATCC MYA-2732 after 47 hrs by broth microdilution method; assay type: functional; settings: ATCC MYA-2732, 47 h; outline: as §3
Rhizopus arrhizus = assay: Antifungal activity against Rhizopus oryzae NBRC 31005 after 24 hrs by broth microdilution method; assay type: functional; settings: NBRC 31005, 24 h; outline: as §1
Cryptococcus neoformans [7] = assay: Antifungal activity against Cryptococcus neoformans ATCC 90112 after 72 hrs by broth microdilution method; assay type: functional; settings: ATCC 90112, 72 h
Outline: (§6)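 CLSI M27-A2 (yeasts) or M38-A (A. fumigatus) broth microdilution in RPMI 1640 buffered to pH 7.0 with 0.165 M MOPS. Final inocula were 0.65–2.5 × 10^3 CFU/ml for yeasts and 0.87–3.8 × 10^4 CFU/ml for filamentous fungi. Incubation was at 35°C for about 48 h (72 h for C. neoformans). MIC was the lowest concentration giving a prominent (~50%) turbidity drop versus growth control; amphotericin B required complete inhibition.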

Candida albicans [8] = assay: Antifungal activity against Candida albicans ATCC MYA-574 after 47 hrs by broth microdilution method; assay type: functional; settings: ATCC MYA-574, 47 h; outline: as §3
Pichia kudriavzevii = assay: Antifungal activity against Candida krusei IFO 0584 after 48 hrs by broth microdilution method; assay type: functional; settings: IFO 0584, 48 h; outline: as §1
Candida albicans [9] = assay: Antifungal activity against Candida albicans TIMM 1623 infected ICR mouse after 6 days; assay type: functional; settings: TIMM 1623, 144 h; outline: as §5
Aspergillus flavus = assay: Antifungal activity against Aspergillus flavus NBRC 6343 after 48 hrs by broth microdilution method; assay type: functional; settings: NBRC 6343, 48 h; outline: as §1
Aspergillus fumigatus [10] = assay: Antifungal activity against Aspergillus fumigatus IFM 46895 infected ICR mouse after 6 days; assay type: functional; settings: IFM 46895, 144 h; outline: as §5
Cryptococcus neoformans [11] = assay: Antifungal activity against Cryptococcus neoformans ATCC 90112 infected ICR mouse assessed as delay in mortality of mouse at 0.3 mg/kg after 9 days; assay type: functional, organism-based; parameters: dose 0.3 mg/kg; outline: as §5
Nakaseomyces glabratus = assay: Antifungal activity against Candida glabrata clinical isolates after 48 hrs by broth microdilution method; assay type: functional; outline: as §4
Cryptococcus neoformans [12] = assay: Antifungal activity against Cryptococcus neoformans ATCC 90112 infected ICR mouse after 9 days; assay type: functional; settings: ATCC 90112, 216 h; outline: as §5
Aspergillus fumigatus [13] = assay: Antifungal activity against Aspergillus fumigatus IFM 46895 after 48 hrs by broth microdilution method; assay type: functional; settings: IFM 46895, 48 h; outline: as §1
Cryptococcus neoformans [14] = assay: Antifungal activity against Cryptococcus neoformans TIMM 0354 after 72 hrs by broth microdilution method; assay type: functional; settings: TIMM 0354, 72 h; outline: as §6
Aspergillus fumigatus [15] = assay: Antifungal activity against Aspergillus fumigatus IFM 49895 after 48 hrs by broth microdilution method; assay type: functional; settings: IFM 49895, 48 h; outline: as §1
[16] = system: Meyerozyma guilliermondii; assay: Antifungal activity against Candida guilliermondii IFO 10279 after 48 hrs by broth microdilution method; assay type: functional; settings: IFO 10279, 48 h; outline: as §1
Aspergillus fumigatus [17] = assay: Antifungal activity against Aspergillus fumigatus IFM 46895 infected ICR mouse assessed as delay in mortality of mouse at 1 mg/kg after 6 days; assay type: functional, organism-based; parameters: dose 1 mg/kg; outline: as §5
Candida albicans [18] = assay: Antifungal activity against Candida albicans ATCC MYA-575 after 47 hrs by broth microdilution method; assay type: functional; settings: ATCC MYA-575, 47 h; outline: as §2

C[C@@H]1[C@H](O)[C@@H](C)/C=C/C=C/C=C/C=C/C=C/C=C/C=C/[C@H](O[C@@H]2O[C@H](C)[C@@H](O)[C@H](N)[C@@H]2O)C[C@@H]2O[C@](O)(C[C@@H](O)C[C@@H](O)[C@H](O)CC[C@@H](O)C[C@@H](O)CC(=O)O[C@H]1C)C[C@H](O)[C@H]2C(=O)O [AMPHOTERICIN B]
MFC (Saccharomyces cerevisiae): 2 µg/mL (≈ 2.16 µM) | MIC (Saccharomyces cerevisiae): 1 µg/mL (≈ 1.08 µM) | MIC (Candida albicans [1]): 2 µg/mL (≈ 2.16 µM) | MFC (Candida albicans [2]): > 1 µg/mL | MIC (Candida albicans [2]): 1 µg/mL (≈ 1.08 µM) | MFC (Fusarium solani): 2 µg/mL (≈ 2.16 µM) | MIC (Fusarium solani): 2 µg/mL (≈ 2.16 µM) | MIC (Candida albicans [3]): 1 µg/mL (≈ 1.08 µM) | MIC50 [4]: 1 µg/mL (≈ 1.08 µM) | MIC90 [4]: 1 µg/mL (≈ 1.08 µM) | Activity (Candida albicans [5]): Active | MFC (Aspergillus niger): 2 µg/mL (≈ 2.16 µM) | MIC (Aspergillus niger): 2 µg/mL (≈ 2.16 µM) | MIC (Candida albicans [6]): 2 µg/mL (≈ 2.16 µM) | MFC (Rhizopus arrhizus): 1 µg/mL (≈ 1.08 µM) | MIC (Rhizopus arrhizus): 1 µg/mL (≈ 1.08 µM) | MFC (Cryptococcus neoformans [7]): 1 µg/mL (≈ 1.08 µM) | MIC (Cryptococcus neoformans [7]): 1 µg/mL (≈ 1.08 µM) | MIC (Candida albicans [8]): 1 µg/mL (≈ 1.08 µM) | MFC (Pichia kudriavzevii): 2 µg/mL (≈ 2.16 µM) | MIC (Pichia kudriavzevii): 2 µg/mL (≈ 2.16 µM) | ED50 (Candida albicans [9]): 0.0466 mg/kg | MFC (Aspergillus flavus): 2 µg/mL (≈ 2.16 µM) | MIC (Aspergillus flavus): 2 µg/mL (≈ 2.16 µM) | ED50 (Aspergillus fumigatus [10]): 0.289 mg/kg | Activity (Cryptococcus neoformans [11]): Active | MIC (Nakaseomyces glabratus): 1 µg/mL (≈ 1.08 µM) | MIC50 (Nakaseomyces glabratus): 1 µg/mL (≈ 1.08 µM) | MIC90 (Nakaseomyces glabratus): 2 µg/mL (≈ 2.16 µM) | ED50 (Cryptococcus neoformans [12]): 0.199 mg/kg | MFC (Aspergillus fumigatus [13]): 2 µg/mL (≈ 2.16 µM) | MIC (Aspergillus fumigatus [13]): 2 µg/mL (≈ 2.16 µM) | MFC (Cryptococcus neoformans [14]): 1 µg/mL (≈ 1.08 µM) | MIC (Cryptococcus neoformans [14]): 1 µg/mL (≈ 1.08 µM) | MFC (Aspergillus fumigatus [15]): 2 µg/mL (≈ 2.16 µM) | MIC (Aspergillus fumigatus [15]): 2 µg/mL (≈ 2.16 µM) | MFC [16]: 1 µg/mL (≈ 1.08 µM) | MIC [16]: 0.5 µg/mL (≈ 0.541 µM) | Activity (Aspergillus fumigatus [17]): Active | MIC (Candida albicans [18]): 2 µg/mL (≈ 2.16 µM)
